Screens as filed in PubChem BioAssay.
RanGTP-Imp inh: inhibitors of RanGTP-importin-beta interaction, primary screen, biochemical, FRET, CFP-Ran, YFP-importin-beta, homogeneous; inhibition, % (no concentration beside the values); cell-free CFP-Ran/YFP-importin-beta FRET ratio; hit rate 1.1% among 300,000;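 active = more than half of the replicate wells show a fall in the fluorescence ratio signal beyond about 16%, limit read from the data, passing the limit was not always enough; inconclusive = exactly half of the replicate wells pass the set limit; inactive = fewer than half of replicates pass the limit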
Vif inh: inhibitors of HIV Vif; HEK293T cells, Vif self-association by quenched fluorescence, imaging, 24 h; inhibition, % at 7.49 µM; hit rate 0.35% among 340,000; AID 602346; in the data active = inhibition above about 50%, passing the limit was not always enough; inconclusive = no clear call, values can overlap the other calls; inactive = below about 31%
Rce1 inh: yeast Ras-converting enzyme inhibition; Q03530; yeast membranes, quenched prenylated peptide cleavage fluorescence; calls only; hit rate 0.27% among 290,000; AID 2563;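 active = fall in fluorescence gain of 50% or more versus controls, with final raw signal at or below 3038400; inconclusive = same 50% fall but final raw signal above 3038400; inactive = fall in fluorescence gain under 50%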
Runt-SMMHC FRET: Runt domain-CBFb-SMMHC interaction inhibition; Cerulean-Runt/Venus-CBFb-SMMHC FRET ratio 530/480, 1 h; inhibition, % at 20 µM; hit rate 0.74% among 220,000; AID 1434;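 active = mean inhibition across duplicate retests at 20 µM reaching about 50%, limit read from the data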;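 note: inhibitors lower the FRET ratio by blocking Runt binding to CBFb-SMMHC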
Target sequence (Q01196 whole entry, looked up, the tested form may be a part): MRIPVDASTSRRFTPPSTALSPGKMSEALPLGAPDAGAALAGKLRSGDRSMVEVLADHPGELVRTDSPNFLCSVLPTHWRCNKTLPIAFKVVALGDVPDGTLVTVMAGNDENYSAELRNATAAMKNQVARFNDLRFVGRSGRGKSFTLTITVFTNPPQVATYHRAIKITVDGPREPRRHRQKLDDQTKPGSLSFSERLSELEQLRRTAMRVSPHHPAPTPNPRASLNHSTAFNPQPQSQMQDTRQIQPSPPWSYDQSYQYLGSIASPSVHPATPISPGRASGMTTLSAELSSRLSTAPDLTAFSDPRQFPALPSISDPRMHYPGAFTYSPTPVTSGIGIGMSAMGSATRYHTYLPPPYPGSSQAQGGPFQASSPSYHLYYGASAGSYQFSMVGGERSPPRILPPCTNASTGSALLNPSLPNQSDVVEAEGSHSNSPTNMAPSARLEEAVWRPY
Target sequence (Q13951 whole entry, looked up, the tested form may be a part): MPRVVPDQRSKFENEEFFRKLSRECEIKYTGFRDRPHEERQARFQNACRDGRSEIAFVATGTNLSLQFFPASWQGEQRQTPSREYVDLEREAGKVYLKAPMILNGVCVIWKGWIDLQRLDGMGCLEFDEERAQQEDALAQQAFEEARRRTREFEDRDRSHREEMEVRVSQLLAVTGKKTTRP
Runt-CBFb FRET: Runt domain-CBFb interaction inhibition; inhibition, % at 20 µM; Q01196+Q13951; Cerulean-Runt/Venus-CBFb FRET ratio 530/480, 1 h; hit rate 0.46% among 220,000; AID 1496;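 active = inhibition over about 50% at 20 µM in the single-dose screen, limit read from the data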
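Buffer or medium: Tris pH 7.5 buffer with BSA. Assay system: Cerulean-labeled Runt domain protein. Amount: each fluorescent fusion protein 100 nM. Read-out basis: loss of energy transfer signal. Incubation: 1 h compound exposure, room temperature. Probe or stimulus: Venus-CBFb binding partner, 100 nM. Detection: FRET, excitation 422 nm, emission at 530 and 480 nm.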
Hits are given with their value. Sampled rows, rich in hits. Any-hit rate of the full collection: about 1.7%.

Screening CC(CN1CCOCC1)(NS(=O)(=O)c1ccccc1)c1ccccc1 (stereo unspecified) returned RanGTP-Imp inh inactive, Vif inh inactive, Rce1 inh inactive, Runt-SMMHC FRET inactive and Runt-CBFb FRET inactive.
Screening COc1ccccc1-c1cc(NC(C)=O)c2ncc(-c3ccccc3)n2c1 returned Vif inh inactive.
`N#C/C(=C\c1ccc[nH]1)C(=O)Nc1ccccc1Cl` gave RanGTP-Imp inh inactive, Vif inh inactive and Rce1 inh inactive.
For CCc1ccc(C(=O)NNC(=O)OC)cc1 the results were RanGTP-Imp inh inactive, Vif inh inactive, Rce1 inh inactive, Runt-SMMHC FRET inactive and Runt-CBFb FRET 69.
Cc1cc2c(c(=O)n1CCN(C)C)C(c1ccncc1)C(C#N)=C(N)O2 (stereo unspecified) was read as RanGTP-Imp inh inactive, Rce1 inh inactive, Runt-SMMHC FRET inactive and Runt-CBFb FRET inactive.
`COc1ccc2cc(C(=O)c3ccccc3)c(=O)oc2c1` gave RanGTP-Imp inh inactive, Vif inh inactive, Rce1 inh inactive, Runt-SMMHC FRET inactive and Runt-CBFb FRET inactive.
Cc1sc2ncn(CC(=O)NCCCC(=O)N3CCN(c4ccccc4)CC3)c(=O)c2c1C was read as RanGTP-Imp inh inactive, Vif inh inactive, Runt-SMMHC FRET inactive and Runt-CBFb FRET 55.
COc1cc(C2c3cc4c(cc3OC(NNC(N)=S)C2C)OCO4)cc(OC)c1OC (stereo unspecified) was read as Vif inh 56.0.
`C[C@H](CO)N1C[C@H](C)[C@@H](CN(C)Cc2ccc3c(c2)OCCN3C)OCc2cnnn2CCCC1=O` gave Vif inh inactive.
`Cc1ccc(-c2cc(C(F)F)n3ncc(C(=O)Nc4c(C)nn(Cc5c(Cl)cccc5Cl)c4C)c3n2)cc1` gave RanGTP-Imp inh inconclusive, Vif inh inactive, Rce1 inh inactive, Runt-SMMHC FRET inactive and Runt-CBFb FRET inactive.
Screening COC(=O)Cn1c2ccc(C)cc2c2nc3ccccc3nc21 returned RanGTP-Imp inh 20, Vif inh inactive and Rce1 inh inactive.
Screening COc1ccc(C2c3c(ncn(CCCO)c3=N)Oc3ccc4ccccc4c32)cc1 (stereo unspecified) returned RanGTP-Imp inh inactive, Vif inh inactive, Rce1 inh active, Runt-SMMHC FRET inactive and Runt-CBFb FRET inactive.
Screening Cc1cccn2c(=O)c3cc(C#N)c(=N)n(CCN4CCOCC4)c3nc12 returned RanGTP-Imp inh 87, Vif inh inactive, Rce1 inh inactive, Runt-SMMHC FRET 94 and Runt-CBFb FRET 76.
`OCC(Cc1ccccc1)Nc1c2ccccc2nc2ccccc12` (stereo unspecified) gave RanGTP-Imp inh 118, Vif inh inactive, Rce1 inh inactive, Runt-SMMHC FRET 59 and Runt-CBFb FRET 61.
`O=C(O)c1cccc(Nc2ccnc(Nc3cccc(C(=O)O)c3)n2)c1` gave RanGTP-Imp inh inactive, Vif inh 140 and Rce1 inh inactive.
`Cc1cccn2c(=O)c(/C=C(\C#N)C(N)=O)c(N3CCN(Cc4ccc5c(c4)OCO5)CC3)nc12` gave RanGTP-Imp inh inactive, Vif inh inactive, Rce1 inh inactive and Runt-CBFb FRET 121.9.
`COc1ccc(-c2oc3cccnc3c2C#CC2(O)CCCCC2)cc1` gave RanGTP-Imp inh 23, Vif inh inactive and Rce1 inh inconclusive.
`Cc1ccc(S(=O)(=O)NNc2ccccc2)cc1` gave RanGTP-Imp inh inactive, Vif inh inactive, Rce1 inh inactive, Runt-SMMHC FRET 68 and Runt-CBFb FRET inactive.
`CN1/C(=C\C=C(C#N)C#N)C(C)(C)c2ccccc21` gave RanGTP-Imp inh inactive, Vif inh 118.9, Rce1 inh inactive, Runt-SMMHC FRET inactive and Runt-CBFb FRET inactive.
Screening CCCCCn1c(N)c(C#N)c2nc3ccccc3nc21 returned RanGTP-Imp inh 44, Vif inh inactive, Rce1 inh inactive, Runt-SMMHC FRET 63 and Runt-CBFb FRET 85.
For CCCCCOc1ccc(C(=O)CCC(=O)N2CCCC2)cc1 the results were RanGTP-Imp inh inactive, Vif inh inactive and Rce1 inh inactive.
`CN1/C(=C/C=N/n2cnnc2)C(C)(C)c2ccccc21` gave RanGTP-Imp inh inactive, Vif inh inactive, Rce1 inh inactive, Runt-SMMHC FRET inactive and Runt-CBFb FRET inactive.
`Cc1[nH]n(-c2nc(-c3ccc(Cl)cc3)cs2)c(=O)c1N=Nc1ccc(O)cc1` gave RanGTP-Imp inh inactive, Vif inh inactive, Rce1 inh inactive, Runt-SMMHC FRET inactive and Runt-CBFb FRET inactive.
For CCn1c(SCc2cccc(OC)c2)nc2ccccc2c1=O the results were RanGTP-Imp inh inconclusive, Vif inh inactive and Rce1 inh inactive.
For COc1cc(CN2CCC(n3nccc3NC(=O)c3ccc4c(c3)OCO4)CC2)ccc1O the results were RanGTP-Imp inh inactive, Vif inh inactive and Rce1 inh inactive.
For CCOC(=O)c1cn2nc(SCc3ccccc3)nc2nc1C the results were RanGTP-Imp inh inactive, Vif inh inactive and Rce1 inh inactive.
Screening Cn1cccc1/C=C1\Cc2ccccc2C1=O returned RanGTP-Imp inh 75, Vif inh inactive, Rce1 inh inactive, Runt-SMMHC FRET inactive and Runt-CBFb FRET inactive.
`Cc1ccc(S(=O)(=O)C(C#N)c2nc3ccccc3nc2OCCO)cc1` (stereo unspecified) gave RanGTP-Imp inh 26, Vif inh inactive, Rce1 inh inactive, Runt-SMMHC FRET inactive and Runt-CBFb FRET inactive.
For CCOC(=O)c1c(NC(=O)c2cccs2)sc2c1CCN(C(=O)OCC)C2 the results were RanGTP-Imp inh inactive, Vif inh inactive, Rce1 inh inactive, Runt-SMMHC FRET inactive and Runt-CBFb FRET inactive.
Screening CC(NS(=O)(=O)c1ccc(Cl)cc1)C(=O)N1CCOCC1 (stereo unspecified) returned RanGTP-Imp inh inactive, Vif inh inactive and Rce1 inh inactive.
`O=C(c1ccco1)[C@@H]1[C@@H]2C(=O)N(c3ccccc3)C(=O)[C@@H]2C2c3ccccc3C=CN21` (stereo partly specified) gave RanGTP-Imp inh 28, Vif inh inactive, Rce1 inh inactive, Runt-SMMHC FRET inactive and Runt-CBFb FRET inactive.
For CC1(C)CC(=O)C=C(c2cccc3c2sc2ccccc23)C1 the results were Vif inh inactive.
COc1cc(C2SCC(=O)N2Cc2ccccc2)ccc1O (stereo unspecified) was read as RanGTP-Imp inh 17, Vif inh inactive and Rce1 inh inactive.
Screening COc1ccc(C(=O)Nc2ccc(N3CCN(C(=O)C(C)C)CC3)cc2)cc1[N+](=O)[O-] returned RanGTP-Imp inh inactive, Vif inh 64, Rce1 inh inactive, Runt-SMMHC FRET inactive and Runt-CBFb FRET inactive.
For CCn1c(COc2cccc(C)c2)nnc1SCC(=O)NC1CCCC1 the results were RanGTP-Imp inh inactive, Vif inh inactive and Rce1 inh active.
Screening COc1ccc2nc(Nc3ccc4c(c3)OCO4)sc2c1 returned RanGTP-Imp inh inactive, Vif inh 53, Rce1 inh inactive, Runt-SMMHC FRET inactive and Runt-CBFb FRET inactive.
`O=C(NCc1ccc2c(c1)OCO2)C(=O)Nc1cc2c3c(c1)CC(=O)N3CCC2` gave RanGTP-Imp inh inactive, Vif inh inactive and Rce1 inh inactive.
For CC(C)C1Nc2ccc(C(=O)NCCCN3CCOCC3)cc2NC1=O (stereo unspecified) the results were RanGTP-Imp inh inactive, Vif inh 54.6 and Rce1 inh inactive.
